Assay results published in ChEMBL document CHEMBL1133453, “Further studies on nociceptin-related peptides: discovery of a new chemical template with antagonist activity on the nociceptin receptor” (J Med Chem, 2000).
Active and inactive are the calls of the source. No cut-off for these calls is given here. Numbered stars: 1 amine (or outer) side, 2 acyl side, 3 side chain; on linkers, the order of the positions; unused ones are H or OH. Square brackets hold non-standard residues; d marks the D form. Peptide text beside a SMILES is read from it. X5 = N[C@@H](Cc1ccc(O)cc1)CN(CC(=O)[*:2])[*:1]; X1 = CC(C)C[C@H](N)CN(CC(=O)[*:2])[*:1]; Nphe = O=C(O)CNCc1ccccc1

Assays:
Mus musculus [1] = organism: Mus musculus; test: Compound was tested for the antagonistic activity on mouse vas deferens using NC(1-13)NH2 as agonist; NA means Inactive up to 10 uM; type: functional, organism-based
Summary of the method: (§1)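 Electrically stimulated mouse vas deferens (Mg2+-free Krebs, 33 °C, 0.1 Hz, 1-ms pulses). Antagonist at 10 µM added 15 min before a cumulative NC(1-13)NH2 concentration-response curve. pKB calculated with the Gaddum-Schild equation, assuming a slope of 1, from the concentration ratio. Mean of at least 3 experiments, with 95% confidence limits.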

Mus musculus [2] = organism: Mus musculus; test: Potency (Emax) against electrically evoked contraction (twitch response) in mouse vas deferens; NA means Inactive up to 10 uM; type: functional, organism-based
Summary of the method: (§2)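 Mouse vas deferens held in Mg2+-free Krebs at 33 °C under 0.3 g resting tension. Field stimulation through platinum electrodes with supramaximal 1-ms pulses at 0.1 Hz, twitches recorded isotonically. After about 2 h equilibration, cumulative concentration-response curves built in 0.5 log steps up to 10 µM. pEC50 taken as the concentration giving half-maximal effect. Mean of at least 3 experiments.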

Nociceptin receptor [3] = target: T1, Nociceptin receptor (Mus musculus, UniProt P35377); test: Binding affinity towards Orphanin FQ receptor on mouse forebrain membranes was determined using [3H]-NC-NH2 as radioligand; set-up: species or system Membrane
T1 sequence (P35377 whole entry): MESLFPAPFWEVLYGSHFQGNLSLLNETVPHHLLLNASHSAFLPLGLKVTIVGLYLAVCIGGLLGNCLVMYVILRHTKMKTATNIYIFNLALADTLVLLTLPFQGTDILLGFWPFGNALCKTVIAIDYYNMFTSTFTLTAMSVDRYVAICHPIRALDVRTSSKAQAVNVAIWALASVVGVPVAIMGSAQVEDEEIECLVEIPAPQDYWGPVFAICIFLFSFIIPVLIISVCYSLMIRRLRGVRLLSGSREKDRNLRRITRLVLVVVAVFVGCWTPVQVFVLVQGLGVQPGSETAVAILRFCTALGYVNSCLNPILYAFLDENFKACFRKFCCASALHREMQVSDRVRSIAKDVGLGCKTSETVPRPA
Summary of the method: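 Forebrain membranes from male Swiss mice (25-30 g), homogenized in 50 mM Tris HCl, 2 mM EDTA, 100 µM PMSF, pH 7.4, then preincubated 30 min at 37 °C. Competition against 0.5 nM [3H]NC-NH2 using 200 µg protein per assay, run in duplicate, 120 min at 25 °C. Bound ligand separated by GF/C filtration. Ki obtained by nonlinear least-squares fitting.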

Mus musculus [4] = organism: Mus musculus; test: Compound was tested for agonistic activity against electrically evoked contraction (twitch response) in mouse vas deferens; NA means Inactive up to 10 uM; type: functional, organism-based; summary of the method: as §2
Mus musculus [5] = organism: Mus musculus; test: Potency (Emax) at 10 uM against electrically evoked contraction (twitch response) in mouse vas deferens; Slight effect (50% inhibition was detected at 10 uM); type: functional, organism-based; summary of the method: as §2
Mus musculus [6] = organism: Mus musculus; test: Compound was tested for agonistic activity against electrically evoked contraction (twitch response) in mouse vas deferens; Slight effect (50% inhibition was detected at 10 uM); type: functional, organism-based; details: filed as partial agonist; summary of the method: as §2
Nociceptin receptor [7] = target: T1, Nociceptin receptor; test: Affinity to nociceptin receptors on mouse forebrain membranes by [3H]NC-NH2 displacement.
Summary of the method: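 Forebrain membranes from male Swiss mice (25-30 g), homogenized in 50 mM Tris HCl, 2 mM EDTA, 100 µM PMSF, pH 7.4, then preincubated 30 min at 37 °C. Bound ligand separated by GF/C filtration. Ki obtained by nonlinear least-squares fitting.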

Mus musculus [8] = organism: Mus musculus; test: Compound was tested for the antagonistic activity on mouse vas deferens using NC(1-13)NH2 as agonist; type: functional; summary of the method: as §1

Row | Compound | pKB (Mus musculus [1]) | Emax (Mus musculus [2]) | Ki (Nociceptin receptor [3]) [nM] | Log EC50 (Mus musculus [4]) | Emax (Mus musculus [5]) | Log EC50 (Mus musculus [6]) | Ki (Nociceptin receptor [7]) [nM] | pKB (Mus musculus [8])
1 | C[C@H](NC(=O)CNC(=O)[C@@H](NC(=O)[C@H](Cc1ccccc1)NC(=O)CNC(=O)CNC(=O)CNCc1ccccc1)[C@@H](C)O)C(=O)N[C@@H](CCCN=C(N)N)C(=O)N[C@@H](CCCCN)C(N)=O (H-[Nphe]GGFTGARK-NH2) | inactive | inactive | > 10000 | inactive |  |  |  | 
2 | C[C@H](NC(=O)CNC(=O)[C@@H](NC(=O)[C@H](Cc1ccccc1)NC(=O)CNC(=O)CNC[C@@H](N)Cc1ccc(O)cc1)[C@@H](C)O)C(=O)N[C@@H](CCCN=C(N)N)C(=O)N[C@@H](CCCCN)C(=O)N[C@@H](CO)C(=O)N[C@@H](C)C(=O)N[C@@H](CCCN=C(N)N)C(=O)N[C@@H](CCCCN)C(N)=O (H-[X5]GFTGARKSARK-NH2) |  |  |  |  | Partially active | Partial agonist | 100 | 5.7
3 | CC(C)C[C@H](N)CNCC(=O)NCC(=O)N[C@@H](Cc1ccccc1)C(=O)N[C@H](C(=O)NCC(=O)N[C@@H](C)C(=O)N[C@@H](CCCN=C(N)N)C(=O)N[C@@H](CCCCN)C(=O)N[C@@H](CO)C(=O)N[C@@H](C)C(=O)N[C@@H](CCCN=C(N)N)C(=O)N[C@@H](CCCCN)C(N)=O)[C@@H](C)O (H-[X1]GFTGARKSARK-NH2) |  |  |  |  | Partially active | Partial agonist | 15.8 | 5.4
